Experimental data from ChEMBL document CHEMBL4513216, “Probing the Open Global Health Chemical Diversity Library for Multistage-Active Starting Points for Next-Generation Antimalarials” (ACS Infect Dis, 2020).

Experiment: Toxicity liver stage against HepG2, at 10uM
Assay type: cell-based
Parameters: test concentration 10 uM, cell line HepG2-A16-CD81EGFP
Details: human, HepG2-A16-CD81EGFP cells; read-out: INHIBITION
Procedure, shortened: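 Uninfected HepG2-A16-CD81EGFP cells, 3 × 10^3 per well, 1536-well, plated on prespotted compound at 10 μM final, parasite-free screening media added to match infected plates; puromycin 10 μM positive, DMSO 0.5% negative; run in parallel with 48 h PbLuc assay at 37 °C, 5% CO2; viability by CellTiter-Glo luminescence, normalized to controls.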

Compound	cytotoxicity at 10 µM
CN(C)CCN(C)C[C@H]1CN2CC[C@H]1C[C@@H]2CNC(=O)Nc1ccsc1	9.53%
CN1C(=O)CO[C@H](c2ccc(NC(=O)c3cccnc3)cc2)[C@H]1CO	6.15%
CCC(CNC(=O)C1CC1)(OC)c1ccccc1 (centres undefined)	-4.34%
CCN1CCc2c(c(COC)nn2C)C1	5.09%
CN1C(=O)CCCC12CCCN(C(=O)c1ccoc1)C2 (centres undefined)	-4.04%
Cc1csc(CN2CC[C@H]3C(=O)N(c4cccnc4)CCO[C@H]3C2)n1	6.31%
COCCNC(=O)c1nc2c(s1)CCCN2Cc1ccccc1	12.6%
O=C(c1nc2c(s1)CCCN2CC1CC1)N1CCOCC1	11.2%
O=C(c1ccno1)N1CCC2(CC(=O)N(c3ccc4c(c3)OCO4)C2)C1 (centres undefined)	9.82%
Cn1cccc1C(=O)N1CCC2(CCCN2S(C)(=O)=O)CC1	5.13%
CCS(=O)(=O)N1CCCC2(COCCN(c3nncs3)C2)C1 (centres undefined)	7.77%
CC(C)COCC1CN(Cc2cnn(C)c2)Cc2ncn(C)c21 (centres undefined)	0.588%
Cn1cc(CN2C[C@@H]3COC[C@]3(C(=O)NCc3cccs3)C2)cn1	7.22%
O=C(CCc1ccc2c(c1)CCO2)Nc1nnn[nH]1	0.301%
Cc1nn(C)c(=O)c2nn(-c3ccc(Cl)cc3)c(C)c12	-4.18%
O=S(=O)(Cc1ccc(Br)cc1)NCCO	6.73%
Cn1cc(N2CC3(CCN(S(=O)(=O)C4CC4)C3)CC2=O)cn1 (centres undefined)	-9.82%
Nc1ncc(-c2ccc(F)cc2)c(C2CCCNC2)n1 (centres undefined)	0.109%
O[C@@H]1C[C@H]2CN(Cc3ccccc3Cl)[C@H](Cc3ccccc3)CN2C1	-2.51%
CN(C)c1nccnc1C1CCN(C(=O)C2(C)CCCCN2C)CC1 (centres undefined)	10%
CN(C)C(=O)C1(c2cnccn2)CCCN1C(=O)Cc1ccccc1 (centres undefined)	0.225%
CC(C)c1nccn1-c1nccnc1C1CCCN1Cc1ccccc1 (centres undefined)	-0.943%

Compound	cytotoxicity at 10 µM
Fc1cccc(CN2CCC(c3noc(-c4ccncc4)n3)CC2)c1F	-6.21%
CCn1cc(CN2CCN(CC(O)c3ccc(C)cc3C)CC2)c(C)n1 (centres undefined)	-0.664%
CC(=O)N1CCC(Oc2ccc(C#N)cc2)CC1	-83.4%
CC(C)(C)c1nnc(CSc2ccccn2)o1	5.23%
O=C(O)CCc1ccc(S(=O)(=O)Nc2cnn(CC(F)(F)F)c2)cc1	-7.52%
Cc1cccc(C(=O)N(CC(=O)O)CC(C)C)c1	-14.3%
O=C1CCCN1CCN1CCCCC1Cn1cccn1 (centres undefined)	12.9%
CCNC(=O)C1CCN(Cc2ccccc2OCC(F)(F)F)CC1	-3.03%
COc1c(C)cnc(CSc2nnc(N)s2)c1C	10.1%
CCCc1nc(CN(C)CC2CCN(CCO)CC2)no1	2.64%
CS(=O)(=O)NCCC1CCCCN1C(=O)NCCc1ccccc1 (centres undefined)	-6%
COCc1ccc(CNC(=O)CN2CCc3ccccc32)cc1	6.68%
Cc1cc(NS(=O)(=O)c2ccc(Cl)s2)ccc1-n1cccc1C(=O)O	3.2%
Cc1cc(C(=O)N2CCOC(c3nc(C)n[nH]3)C2)[nH]n1 (centres undefined)	-11.7%
N#CCCN(c1ccc(F)cc1)S(=O)(=O)CC1CCCCO1 (centres undefined)	5.65%
Cc1noc(C)c1CN(C)Cn1c(=O)n(C)c2ccccc21	5.25%
Cc1cc2c(cc1NC(=O)NCC(C)C)OCO2	1.01%
COc1ccc2c(c1)CCCN2C(=O)NCCc1cnn(C)c1	-6.94%
O=C(CCC(=O)c1cccs1)NC1(C(=O)NCC2CC2)CCCC1	-10.6%
CC(Cn1cccn1)NS(=O)(=O)Cc1ccccc1 (centres undefined)	6.8%
Cc1cnn(CC2CCCN2Cc2cc(=O)n3ccccc3n2)c1 (centres undefined)	-1.61%
Cc1ccc(C(=O)NCCCNS(C)(=O)=O)c(=O)[nH]1	-15.3%

Compound	cytotoxicity at 10 µM
CCC(CNC(=O)c1ccc(=O)[nH]n1)N1CCc2ccccc2C1 (centres undefined)	-7.9%
OC1CCN(Cc2cc3c(cc2Br)OCCO3)CC1	7.73%
Cc1nn(C)c2sc(C(=O)N3CCCC(n4ccnc4C)C3)cc12 (centres undefined)	-10%
CCS(=O)(=O)N1CCN(CC2CC2)c2ncccc2C1	7.97%
O=C1COC2(COCCN(c3cnccn3)C2)CN1c1cccc(F)c1 (centres undefined)	-104%
COC[C@@H]1CCC[C@@]12CN(C(=O)N(C)C)CCO2	-102%
O=C(c1cscn1)N1CCC2(CCN(Cc3nccs3)C2)CC1	1.8%
CC(C)NC(=O)N1CCCC(c2nnc(CN3CCOCC3)n2C)C1 (centres undefined)	-0.392%
CC(c1ccccn1)N(C)Cc1ccc(-n2cncn2)cc1 (centres undefined)	5.33%
COc1cc(N2CCCC(c3ncc[nH]3)C2)ncn1 (centres undefined)	3.47%
CN(C(=O)CC1=CCCCC1)C1CCCN(C2Cc3ccccc3C2)C1 (centres undefined)	-0.296%
CCO[C@H]1CN(C)C[C@@H]1NC(=O)c1cc(C)nc2ccc(C)cc12	4.15%
Cc1cc(C)n(C2CCN(Cc3c(-c4cc(C)on4)nn(C)c3Cl)C2)n1 (centres undefined)	3.84%
CCCc1ccc(CN2CCN(C(=O)NCC)[C@H]3CS(=O)(=O)C[C@H]32)o1	2.71%
c1ccc(CCCC2CN(Cc3ncc[nH]3)CCO2)cc1 (centres undefined)	-3.83%
COc1ccc(F)cc1NC(=O)NCC1(CN2CCOCC2)CC1	3.18%
CC(C)[C@H](NC(=O)c1cccc(CCC(C)(C)O)c1)C(N)=O	-0.471%
Cc1cc(N2CCCC3(CN(C)C(=O)O3)C2)c2cc3c(cc2n1)OCO3 (centres undefined)	-5.05%
Cc1nc(N2CCC(O)(c3ccccc3)CC2)c2c(C)nn(C)c2n1	1.22%
CC(C)C[C@@H](CO)n1cc(-c2cncnc2)nn1	-0.268%
CC(C)[C@H]1CN(Cc2ccccn2)C[C@@H]1NC(=O)CCS(C)(=O)=O	-7.04%
CN(C)[C@H]1CN(C(=O)CCCc2ccc(F)cc2)C[C@@H]1C1CC1	-3.01%

Compound	cytotoxicity at 10 µM
COc1ccccc1CN(C)C(=O)CN1C(=O)OC[C@@H]1c1ccccc1	-43.6%
CSCCCN1CCn2nc(CNC(=O)N(C)C)cc2C1	-2.66%
O=C1CC2(CCCC2)CC(=O)N1Cc1nccs1	3.16%
O=C(c1ccc(O)c(Cl)c1)N1C[C@@H](CN2CCCCCC2)[C@@H](CO)C1	1.89%
CNc1ccnc(NCCC(=O)Nc2ccccc2C)n1	-1.53%
CC(c1ccncn1)N(C)Cc1cc(O)c2cc(F)ccc2n1 (centres undefined)	-2%
N#CC1CCN(C(=O)CN2CC(c3ccccc3)CC2=O)CC1 (centres undefined)	-0.745%
Nc1nccc(NCc2cc3n(n2)CCCN(C(=O)C2CCC2)C3)n1	-6.49%
CC(CN1CCOCC1)NCc1nncn1C1CCCCC1 (centres undefined)	1.52%
CSCC[C@H](N)C(=O)NCc1cc2n(n1)CCCN(C(=O)C1CCC1)C2	-12.9%
CC(=O)N1CCN(c2cc(-c3ccccc3)nc3c(C)c(C)nn23)CC1	-13.1%
COc1ccccc1CC(=O)N1CC[C@@]2(CCCO2)[C@@H](OC)C1	11.7%
Cc1cnn(C2CCCN(C(=O)c3ccccc3-n3cnnn3)C2)c1 (centres undefined)	-6.92%
CC(C)c1nccn1C1CCCN(C(=O)c2cnn(C)c2C2CC2)C1 (centres undefined)	-5.5%
O=C(CCN1C(=O)CCC1=O)Nc1cnn(-c2ccccc2Cl)c1	-9.56%
CCc1[nH]ncc1C(=O)N1CCCC(n2ccnc2C(C)C)C1 (centres undefined)	2.43%
CCOc1cccc2c1OCC(C(=O)NS(=O)(=O)Cc1ccccc1)=C2	-7.22%
COc1ccc(C(=O)N2CCCC(C)C2)cc1F (centres undefined)	-11.6%
Cc1ccc(OCC(O)CN2CCC(Cn3cccn3)CC2)cc1 (centres undefined)	-16%
Cc1nc(CNCC2CCCN2c2cccnn2)no1 (centres undefined)	-1.59%
O[C@@H]1CN(Cc2ccc(F)cc2)CC[C@H]1NCc1ccccn1	-2.83%
CC(C)N1CCC2(CC1)C(=O)N(c1cccnc1)c1ccc(F)cc12	12.4%

Compound	cytotoxicity at 10 µM
Cc1cc(C)nc(Nc2cccc(C3CCCN(C)C3)n2)n1 (centres undefined)	-4.45%
CC(C)N(C)Cc1cnc2n1CCN(Cc1ccco1)C2	2.22%
CCN1C[C@H]2C3(CCN(C(=O)NC(C)C)CC3)CC[C@@]2(C(=O)N(C)C)C1	-109%
CCN1CCC12CCN(C(=O)c1cc(C)on1)C2 (centres undefined)	5.71%
Cn1cc(CN2CCCC23CCN(C(=O)c2cccs2)CC3)cn1	2.17%
Cc1ccc(CN2Cc3nnn(C)c3C(COCc3ccccc3)C2)o1 (centres undefined)	5.44%
COc1cccc(CN(Cc2ncc[nH]2)Cc2ccco2)c1	-8.01%
CN(C)c1nc(N2CCCC2)nc2c1CCN(C(=O)c1ccco1)CC2	14.4%
COc1ncccc1CN1Cc2nnn(C)c2C(COCC2CC2)C1 (centres undefined)	12.4%
CN(C)C(=O)CN1CCC2(CCN(CC3CC3)CC2)C1=O	-3.69%
O=C(c1ccccn1)N1CCC2(CCCN(c3nncs3)C2)C1 (centres undefined)	-111%
O=C(c1ccno1)N1CC[C@@H]2O[C@@H](COCCN3CCCC3)CC[C@@H]21	0.925%
CN1[C@H](Cn2cccn2)C[C@@H]2CN(Cc3cccs3)CC[C@@H]21	11.9%
O=C1C[C@H]2[C@H](CCN2Cc2ccccn2)N1CC1CC1	5.8%
CN1CCC(N2CCC(C(=O)N(C)C)CC2)CC1	-1.82%
Cn1cc(C(=O)NCc2cncc3c2CCN(CC2CC2)C3)cn1	-103%
CC1=N[C@@]2(CC[C@@H]3CN(Cc4ccccc4C)C[C@@H]32)C(=O)N1CC1CC1	-2.6%
OCCN1CCC2(CCc3cc(-c4ccoc4)ccc32)CC1	-0.582%
CN(C)C(=O)NCc1ncn2c1CN(Cc1ccco1)CCC2	8.22%
CSc1ccccc1CN1C[C@H]2CC[C@@H](C1)N(CC1CC1)C2=O	-4.81%
N#Cc1cccc(C(=O)N2C[C@@H]3CC[C@H]2CN(C(=O)C2CCC2)C3)c1	-2.5%
